RanGTP-Impb inh = inhibitors of RanGTP-importin-beta interaction, primary screen, biochemical, FRET, CFP-Ran, YFP-importin-beta, homogeneous | cell-free CFP-Ran/YFP-importin-beta FRET ratio | inhibition, % (concentration not given with the values) | hit rate 1.1% among 300,000;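 active = more than half of the replicate wells show a fall in the fluorescence ratio signal beyond about 16%, limit read from the data, passing the limit was not always enough; inconclusive = exactly half of the replicate wells pass the set limit; inactive = fewer than half of replicates pass the limit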;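 also: 0% = DMSO wells and 100% = Ran loaded with GDP instead of GTP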
Runt-CBFb FRET = blocks binding of human RUNX1 Runt domain to CBFb; AID 1496; hit rate 0.46% among 220,000; Q01196+Q13951; Cerulean-Runt/Venus-CBFb FRET ratio 530/480, 1 h; inhibition, % at 20 µM;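 active = inhibition over about 50% at 20 µM in the single-dose screen, limit read from the data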;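 also: 0% = DMSO wells and 100% = excess unlabeled CBFb competitor control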
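Assay system: Cerulean-Runt domain / Medium: Tris 50 mM pH 7.5, KCl, K2SO4, 0.01% BSA / Timing: protein complex preformed 1 h, compound exposure 1 h, room temperature, dark / Measured by: FRET, excitation 422 nm, emission at 530 and 480 nm / Evaluation: loss of energy transfer signal / Control set: 5 µM unlabeled CBFb as full-inhibition high control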
Wee1 degr inh = blocks degradation of human Wee1 kinase | HeLa Luc-Wee1K328M stability, luciferase luminescence; 100% = proteasome inhibitor MG132 effect | hit rate 1.2% among 220,000 | reporter increase, % at 5 µM | P30291;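 active = activation above the mean of all tested compounds plus 3 SD, set per screening run, cut at about 8.8% in these data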;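 also: cells exposed to compound for 20 h before luminescence read; 0% = DMSO alone and 100% = MG132 at 30 µM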
Target sequence (P30291 whole entry K328M): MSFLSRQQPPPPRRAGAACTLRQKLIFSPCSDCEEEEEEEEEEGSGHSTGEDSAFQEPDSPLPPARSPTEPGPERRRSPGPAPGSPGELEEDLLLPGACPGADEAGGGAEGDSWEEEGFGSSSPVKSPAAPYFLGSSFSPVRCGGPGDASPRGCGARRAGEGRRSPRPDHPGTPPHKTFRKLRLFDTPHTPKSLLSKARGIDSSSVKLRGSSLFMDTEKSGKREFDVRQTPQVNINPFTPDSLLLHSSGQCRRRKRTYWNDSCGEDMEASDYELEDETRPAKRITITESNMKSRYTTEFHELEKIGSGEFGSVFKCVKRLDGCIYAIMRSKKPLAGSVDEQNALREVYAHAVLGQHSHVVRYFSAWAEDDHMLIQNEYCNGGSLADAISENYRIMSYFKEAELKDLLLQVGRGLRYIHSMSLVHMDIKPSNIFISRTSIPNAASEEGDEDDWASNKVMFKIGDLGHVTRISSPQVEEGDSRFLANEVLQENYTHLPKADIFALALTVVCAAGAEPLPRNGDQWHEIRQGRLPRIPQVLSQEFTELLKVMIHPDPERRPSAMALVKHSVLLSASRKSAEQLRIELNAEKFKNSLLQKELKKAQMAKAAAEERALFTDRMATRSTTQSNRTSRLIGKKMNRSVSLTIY
KLK7 zymogen act = activators of human kallikrein-7 zymogen; P49862; purified proKLK7, EDANS-DABCYL substrate fluorescence; 100% is mature enzyme control, 0% vehicle; activation, % at 7 µM; hit rate 0.9% among 370,000;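 active = activation above the mean of all tested compounds plus 3 SD, computed per campaign excluding outliers beyond control limits, cut at about 13% in these data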
AI-2 QS modul = modulates the Vibrio harveyi AI-2 quorum sensing system | Vibrio harveyi JMH597 AI-2 luminescence/OD600 ratio, 9 h; hits give low values; strain lacks LuxN and CqsS sensors; 0 = neutral-control median | activity change, % at 7.5 µM | hit rate 0.4% among 300,000 | AID 2094; in the data active = activity change below about -75%, passing the limit was not always enough; inconclusive = no clear call, values can overlap the other calls;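 also: luminescence divided by OD600 gain over 9 h not by final OD600 alone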
Runt-SMMHC FRET = blocks binding of human RUNX1 Runt domain to CBFb-SMMHC; Cerulean-Runt/Venus-CBFb-SMMHC FRET ratio 530/480, 1 h; inhibition, % at 20 µM; hit rate 0.74% among 220,000; AID 1434;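 active = mean inhibition across duplicate retests at 20 µM reaching about 50%, limit read from the data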;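 also: 0% = DMSO wells and 100% = wells with excess untagged CBFb-SMMHC; inhibitors lower the FRET ratio by blocking Runt binding to CBFb-SMMHC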
* hit, by the source's call; ? = inconclusive; nt = not tested or not shown. An excerpt weighted towards active compounds, which were near 2.9% of everything screened.

SMILES	RanGTP-Impb inh	Runt-CBFb FRET	Wee1 degr inh	KLK7 zymogen act	AI-2 QS modul	Runt-SMMHC FRET
CCc1ccc(NC(=O)CN(c2cc(C)cc(C)c2)S(=O)(=O)c2c(C)[nH]c(=O)[nH]c2=O)cc1	21*	nt	nt	nt	16	nt
Cc1nn(Cc2cccc(F)c2)c(C)c1NC(=O)c1c(Cl)cnn1C	3	-1	3	-1	5	0
Cc1ccc(S(=O)(=O)N2CCCCC2CCNC(=O)C(=O)NCc2ccccc2)cc1 (configuration not stated)	1	nt	nt	0	16	nt
Oc1ccccc1CNc1cnc2ccccc2c1	8	2	8	9	12	3
C#CCSc1nc(N)c2c(n1)OC(N)=C(C#N)C2c1cccnc1 (configuration not stated)	60*	0	1	0	25	3
Cc1ccc(-c2nn(-c3ccccc3)cc2C=O)o1	2	36	11*	0	16	7
O=C(CCOc1ccccc1)Nc1cccc([N+](=O)[O-])c1	-2	1	-5	0	-26	2
COCCCNC(=O)c1c(N)n(/N=C/c2cccs2)c2nc3ccccc3nc12	11	88*	-4	-2	0	58*
Cc1cc(NS(=O)(=O)c2ccc(CC(C)C)cc2)no1	1	2	0	1	-59	0
COC(=O)c1ccc(S(=O)(=O)N2Cc3ccccc3C2)cc1	-4	-2	-2	0	9	1
O=C(O)c1ccccc1C(=O)NCCc1c(C(=O)O)[nH]c2ccc(F)cc12	4	0	2	0	10	-2
N#Cc1nc(-c2ccc(Cl)cc2)oc1NCC1CCCO1 (configuration not stated)	0	-3	11*	6	10	1
COc1ccc(N2CCN(C(=S)NCCc3ccccc3)CC2)cc1	?	nt	9.4*	0	10	nt
COc1cccc(C(=O)N[C@H](C(=O)N2CCC[C@H]2C(=O)NCc2ccccc2)C(C)C)c1	nt	nt	nt	1	nt	nt
CN(C)C=NC(=O)c1cc(C(=O)c2ccc(Cl)cc2Cl)c[nH]1	3	1	3	0	15	-5
O=c1ccc2cccc([N+](=O)[O-])c2[nH]1	nt	nt	nt	0	nt	nt
COc1ccccc1CCNC(=O)NC1CCCCC1	?	1	9.7*	0	-1	3
CCc1cccc(CC)c1NC(=S)N(CCN(C)C)C(C)c1cccnc1 (configuration not stated)	0	-2	2	0	16	0
COCc1[nH]nc2c1C(c1ccccc1)NC2=O (configuration not stated)	nt	nt	nt	0	nt	nt
CCOc1ccccc1NC(=O)C(OC(=O)c1ccccc1O)c1ccccc1 (configuration not stated)	-4	0	0	0	9	-1
Cc1cccc(C)c1NC(=S)N1CCC(c2ccccc2)C1 (configuration not stated)	?	0	1	0	21	-5
CCOc1ccc(/C=C2/SC(=S)N(C(C(=O)O)c3ccccc3)C2=O)cc1OCC (configuration not stated)	nt	-40	17*	0	nt	-121
CCc1nnc(NC(=O)C(C)Sc2ccccc2)s1 (configuration not stated)	25*	0	0	0	3	0
CN1CCc2c(C#N)c(N3CCOCC3)nc(NCC3CCCO3)c2C1 (configuration not stated)	70*	33	1	5	22	6
COc1nc(N)c(S(=O)(=O)c2ccccc2)cc1C#N	12	40	-3	-1	4	99*
SMILES	RanGTP-Impb inh	Runt-CBFb FRET	Wee1 degr inh	KLK7 zymogen act	AI-2 QS modul	Runt-SMMHC FRET
Cc1cccc(OC(C)C(=O)Nc2ccc3c(c2)OCCO3)c1 (configuration not stated)	nt	nt	nt	0	nt	nt
CC(=O)NC1=NN(C(C)=O)C(c2cccc([N+](=O)[O-])c2)S1 (configuration not stated)	3	0	-1	0	24	-3
O=C(CSc1nnc(-c2ccccn2)n1-c1ccc(Cl)cc1)Nc1ccc(S(=O)(=O)Nc2nccs2)cc1	nt	nt	nt	0	nt	nt
CCN(CC)c1ccc(C(=S)NC2CCCCC2)cc1	-1	38	-1	-1	13	22
CCOC(=O)c1cc(C#N)c(SCC(=O)c2cc(C#N)c(SC)nc2C)[nH]c1=O	60*	16	-1	2	19	36
COC(=O)CSc1nc2ccc(N)cc2s1	3	-1	-1	0	30	-7
CCn1nc(NC(=O)C2CCCO2)c2cc3cc(C)ccc3nc21 (configuration not stated)	44*	30	9	9	12	45
Cc1cc(C(=O)CSc2cccc[n+]2[O-])c(C)n1-c1ccc(Br)cc1	-4	-2	9.6*	nt	-7	-2
CCOC(=O)c1c(C)[nH]c(C(=O)CN2CC(C)OC(C)C2)c1C (configuration not stated)	29*	-4	-3	0	14	-1
COCCCn1c(=NC(=O)c2ccccc2)c(C#N)cc2c(=O)n3cccc(C)c3nc21	49*	24	-3	6	37	88*
Cc1ccc(-c2nn(-c3ccccc3)cc2C(=O)Nc2cccc(S(=O)(=O)NC3=NCCC3)c2)cc1	nt	nt	nt	0	nt	nt
Oc1ccc2ccccc2c1/C=N/n1cnnc1	3	67*	-2	-1	26	116*
COc1ccc(Cn2cc3c(-c4ccc(F)cc4)nnc-3c3cc(OC)c(OC)cc32)cc1	nt	-29	0	-35	nt	-42
O=C(NC1CC2CCCC(C1)N2Cc1cccs1)c1ccc([N+](=O)[O-])cc1 (configuration not stated)	-3	-1	2	nt	0	2
COc1ccc(CCCc2nc3ccccc3[nH]2)cc1	?	-1	9.9*	0	-7	0
COC(=O)C1=CN(C(C)C)C=C(C(=O)OC)C1c1cc(Br)c(OC)c(OC)c1	59*	114*	0	-7	10	75*
CCN1CCc2nc(SCC(=O)Nc3ccc(OC)cc3)c(C#N)cc2C1	?	21	2	0	18	94*
COc1cc(C2C(C#N)=C(N)N(c3ccc(F)cc3)C3=C2S(=O)(=O)CC3)ccc1O (configuration not stated)	2	4	9.6*	-4	14	-7
CN1CCc2c(sc3c2C(=O)NC(c2ccco2)N3)C1 (configuration not stated)	113*	127*	-3	-2	9	38
Cc1cccc(NC(=O)CCNS(=O)(=O)c2cc(Br)cnc2N)c1C	9	nt	nt	0	28	nt
COc1ccc(C(=O)NNC(=S)NC(=O)c2cccc([N+](=O)[O-])c2)cc1	3	nt	nt	0	-85*	nt
COc1cc(NC(=O)c2ccco2)c(OC)cc1NC(=O)c1cc(OC)c(OC)c(OC)c1	1	-1	-3	-60	32	2
CC(C)c1ccc(C2C3CSCC=C3C(C#N)=C(N)C2(C#N)C#N)cc1 (configuration not stated)	16*	-9	1	nt	33	-24
